Measured values reported in ChEMBL document CHEMBL1811784, “Synthesis and SERCA activities of structurally simplified cyclopiazonic acid analogues” (Bioorg Med Chem, 2011).

experiment: Inhibition of Heliothis virescens SERCA expressed in Sf9 cells assessed as ATP depletion measured after 60 mins by luciferin/luciferase coupled reporter gene assay
In short: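 Microsomal membranes from Sf9 cells coinfected with baculovirus carrying full-length H. virescens SERCA (aa 2-1000), MOI 0.3, harvested after 3 days. 0.4 µg/mL enzyme with 0.05 mM ATP, inhibitor 3.2 nM–50 µM final, MOPS pH 7.5 buffer with Mg2+, Ca2+/EGTA, A23187. Remaining ATP read by luciferin/luciferase luminescence. Quadruplicates, normalized, sigmoid fit for IC50. Luciferase-only counterscreen run without SERCA.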

Compound	IC50
CC(=O)C1=C(O)[C@@H]2[C@H]3c4c[nH]c5cccc(c45)C[C@H]3C(C)(C)N2C1=O [CYCLOPIAZONIC ACID]	0.01 µM
C/C(O)=C1\C(=O)[C@@H]2[C@H]3[C@@H]4C(=O)N(C)c5cccc(c54)C[C@H]3C(C)(C)N2C1=O [SPERADINE A]	8 µM
COC(=O)[C@H]1NC(C)(C)[C@@H]2Cc3cccc4[nH]cc(c34)[C@H]12	> 50 µM
CC(O)=C1C(=O)N2[C@H]3CCCC[C@H]3C(C)(C)N2C1=O (mixture of isomers)	40 µM
CC(O)=C1C(=O)C2c3ccccc3C(C)(C)N2C1=O (mixture of isomers)	> 50 µM

Results, then the molecule that gave them:

IC50	Compound
0.13 µM	CC(C)(C)c1cc(O)c(C(C)(C)C)cc1O
5 µM	C/C(O)=C1\C(=O)[C@@H]2[C@H]3c4c[nH]c5cccc(c45)C[C@@H]3C(C)(C)N2C1=O
40 µM	CC(O)=C1C(=O)N2c3ccccc3C(C)(C)N2C1=O (mixture of isomers)
6.3 µM	CC(O)=C1C(=O)C2Cc3ccccc3C(C)(C)N2C1=O (mixture of isomers)
0.5 µM	C/C(O)=C1\C(=O)[C@H]2[C@H]3c4c[nH]c5cccc(c45)C[C@H]3C(C)(C)N2C1=O
19.9 µM	CC(O)=C1C(=O)[C@H]2[C@H]3CCCC[C@H]3C(C)(C)N2C1=O (mixture of isomers)
0.63 µM	CC(O)=C1C(=O)[C@@H]2[C@H]3CCCC[C@H]3C(C)(C)N2C1=O (mixture of isomers)
